EBV LMP1 NFkB – EBV LMP1-driven NF-kappaB luciferase reporter inhibitors, primary screen, cell-based, luminescence, single point. LMP1-induced NF-kappaB luciferase reporter cells. 350,000 compounds, 0.69% hits. inhibition, % at 12.5 µM. AID 504558, 2011; in the data active = inhibition above about 41%;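 note: 0% = neutral control wells and 100% = reference inhibitor control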
HIF activator – HIF pathway transcriptional activators, primary screen, cell-based, U2OS HRE-luciferase, luminescence; U2OS HRE-luciferase reporter; normalized: DMSO 0%, desferrioxamine 100%; activation, % at 7.5 µM (by protocol); 300,000 compounds, 0.32% hits;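 active = mean activation of at least 10% of the iron chelator positive control signal, with at least half of replicates also reaching 10%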
NR2E3 ag-1 – NR2E3 agonists in two-hybrid cells, primary screen, cell-based, luminescence, CHO-S, Gal4-NCOR/VP16-NR2E3. 360,000 compounds, 0.35% hits. AID 602229, 2012. luciferase. inhibition of corepressor binding, % at 3.98 µM. Photoreceptor-specific nuclear receptor (Homo sapiens), Q9Y5X4;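 active = inhibition above the mean of all tested compounds plus 3 SD, cut at about 70% in these data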;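 note: 0% = DMSO with NR2E3 transfected cells and 100% = cells lacking NR2E3 construct; higher means lower luciferase signal from less NR2E3 corepressor binding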
Target sequence (Q9Y5X4 whole entry, looked up, the tested form may be a part): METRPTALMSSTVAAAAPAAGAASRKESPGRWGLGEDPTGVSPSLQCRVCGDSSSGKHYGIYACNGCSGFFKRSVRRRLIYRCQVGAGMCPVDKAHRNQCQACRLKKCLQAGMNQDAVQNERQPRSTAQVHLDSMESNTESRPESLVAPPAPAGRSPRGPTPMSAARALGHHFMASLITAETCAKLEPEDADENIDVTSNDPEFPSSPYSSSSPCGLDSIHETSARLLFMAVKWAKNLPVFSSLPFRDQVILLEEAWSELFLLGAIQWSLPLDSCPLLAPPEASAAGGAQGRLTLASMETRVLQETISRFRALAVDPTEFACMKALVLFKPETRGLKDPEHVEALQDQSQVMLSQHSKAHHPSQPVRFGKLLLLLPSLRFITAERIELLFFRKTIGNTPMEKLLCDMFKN
TROY NFkB inh – inhibitors of TROY-driven NF-kB signaling, primary screen, Q293 LMP1-TROYcd cells, NF-kB luciferase, uHTS; Q293 LMP1-TROYcd NF-kB luciferase reporter, 4 h; inhibition, % at 10 µM; 360,000 compounds, 0.98% hits; AID 1347056, 2019;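 active = compounds whose plate-normalised and pattern-corrected inhibition of the luciferase reporter signal at the single screening dose is 50% or more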
NR2E3 ag-2 – inhibitors of NR2E3-RetCOR corepressor binding, primary screen, NR2E3 agonist project, biochemical, TR-FRET, GST-NR2E3, biotin-RetCOR; 320,000 compounds, 0.12% hits; inhibition of corepressor binding, % at 4.78 µM; AID 2300, 2010; 1536-well; Photoreceptor-specific nuclear receptor (Homo sapiens), Q9Y5X4;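 active = percent inhibition above the cutoff of mean plus 3 SD of all tested compounds, set per screening campaign, cut at about 20% in these data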;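 note: 0% = DMSO wells and 100% = biotin wells as full block of FRET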
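Assay system: NR2E3–RetCOR corepressor complex. Quantity: 1.35 nM GST-NR2E3. Buffer or medium: pH 7.5 Tris-based buffer. Reagent: biotinylated RetCOR corepressor at 7 nM final. Schedule: 5 h at 4 °C. Detection: TR-FRET, emission read at 617 and 671 nm. Replicates: one well per compound, singlicate testing.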
An asterisk follows results filed as active; . = not tested or not shown. An excerpt weighted towards active compounds, which were near 2% of everything screened.

SMILES	EBV LMP1 NFkB	HIF activator	NR2E3 ag-1	TROY NFkB inh	NR2E3 ag-2
CCOc1ccc(-c2cc(CCCC(=O)Nc3cccc(OC)c3)no2)cc1	47*	-2	-28	24	2
Cc1ccn2c(c1)nc(=S)n2C(=O)c1ccccc1	49*	-3	-99	74*	1
COc1cc(/C=C/C(=O)OCC(=O)NNC(=O)c2cc(Cl)ccc2OC)ccc1O	5	.	11	-5	.
C/C(CC(=O)Nc1ccccc1C(F)(F)F)=N\NC(=O)c1cnccn1	4	0	12	-34	-3
O=C(c1ccc([N+](=O)[O-])cc1)N1CCN(Cc2ccccc2)CC1	59*	0	-24	6	3
O=C1C(Nc2ccccc2)=C(N2CCCCC2)C(=O)c2ccccc21	5	0	-40	-37	3
S=C1SCN(Cc2ccccc2)CN1Cc1ccco1	42*	.	-15	-4	.
COc1ccccc1NC(=O)C(=O)N/N=C(\C)CC(=O)Nc1ccccc1C(F)(F)F	47*	0	-17	-12	1
CCOC(=O)C1CCCCN1C(=O)c1cc2ccc(OC)cc2c2cc(OC)c(OC)cc12 (configuration not stated)	5	.	7	-3	.
CC(=O)Nc1cccc(-c2cnc(N)c(C(=O)c3cccnc3)n2)c1	49*	.	-13	38	.
COc1ccc(N2CCN(C(=O)COc3ccc4c(C)c(C)c(=O)oc4c3C)CC2)cc1	2	51*	-17	-3	3
CC1=CN(S(=O)(=O)c2ccc(C)cc2)C[C@@H]2c3ccccc3N(S(=O)(=O)c3ccc(C)cc3)[C@H]12	-14	.	-14	-2	.
Cc1nn(-c2ccccc2)c(Cl)c1C(=O)N1CCN(c2ncnc3c2cnn3-c2ccccc2)CC1	53*	0	0	85*	0
Cc1cc(Sc2nnc(N)s2)c2ccccc2n1	71*	8	30	37	-2
CCOC(=O)c1sc(NC(=O)c2cccc(S(=O)(=O)N3CCc4ccccc43)c2)c(C#N)c1C	37	0	-19	53*	-1
CCOc1ccc(/C=C2/SC(=S)N(CCC(=O)Nc3ccc(C(=O)O)cc3)C2=O)cc1	-8	0	2	-59	0
Nc1cccc(N=[N+]([O-])c2cccc(N)c2)c1	-21	.	-87	-45	.
CCCN(CC)c1ncnc2[nH]ncc12	43*	.	-56	40	.
O=C(NC1CCCCC1)c1csnn1	89*	.	-5	-12	.
CCc1nnc(NC(=O)c2ccc(Cl)c(S(=O)(=O)N3CCc4ccccc4C3)c2)s1	6	0	-7	55*	1
O=C(Nc1ccc(CN2CCOCC2)cc1)c1ccc(Br)o1	-12	-26	-85	-49	4
CCN(CC)c1ccc(-c2nn3c(-c4n[nH]c5c4CCC5)nnc3s2)cc1	3	1	1	52*	1
N/C(=N\OC(=O)C(c1ccccc1)c1ccccc1)c1cccnc1	3	72*	13	-1	2
c1ccc(-c2ccc3ncccc3n2)cc1	.	.	-74	53*	.
Cc1c(NC(=O)CN2C(=O)NC3(CCCCC3)C2=O)c(=O)n(-c2ccccc2)n1C	0	0	-12	7	0
SMILES	EBV LMP1 NFkB	HIF activator	NR2E3 ag-1	TROY NFkB inh	NR2E3 ag-2
CCCOc1ccc(N)cc1N	54*	3	-11	3	4
COc1ccc(NC(C)=O)cc1NC(=O)c1ccc2ccccc2c1	-6	0	3	-21	0
CCCCn1c(N)c(N(CCOC)C(=O)COC(=O)c2ccccc2NCCO)c(=O)[nH]c1=O	0	.	6	3	.
Cc1ccc(C(=O)O/N=C(\N)c2ccccn2)cc1C	56*	-4	-16	81*	4
CCOC(=O)CSc1nc2cc3c(cc2cc1C#N)OCCO3	-69	2	-90	57*	4
COc1ccccc1CNc1nc(NCCOc2ccccc2Cl)c2sccc2n1	.	.	27	41	.
CS(=O)(=O)c1ccc(Cl)c(NC(=O)c2ccc(-n3cncn3)c([N+](=O)[O-])c2)c1	1	.	8	5	.
CCc1nc2ccc(C(=O)NCCOc3ccc(OC)cc3)cn2c1N(CCC(C)C)CCN(C)C	.	.	-9	-6	.
Cc1ccc(O)c(C(=O)/C=C/c2ccc3c(c2)OCCCO3)c1	3	3	-57	-26	2
CC(=O)Nc1ccc(-c2csc(NC(=O)C3CC(=O)N(c4ccc5c(c4)OCCO5)C3)n2)cc1 (configuration not stated)	3	-1	-14	39	2
CCOC(=O)NC(=O)c1cn(Nc2ccccc2)c(=O)[nH]c1=O	1	0	22	-7	-1
Cc1cccc(C)c1NC(=O)CN(C)C(=O)c1ccc(-c2cccc(C(F)(F)F)c2)o1	55*	0	-16	1	0
O=[N+]([O-])c1ccc(-c2nc3ccc([N+](=O)[O-])cc3[nH]2)cc1	-13	-14	-89	9	3
COc1ccc(CN2CCC2(C)C(=O)Nc2cnc3ccccc3c2)c2ccccc12 (configuration not stated)	.	.	0	9	.
O=C(CCN1C(=O)/C(=C/c2ccccc2Cl)SC1=S)NNC(=O)c1cccnc1	-2	0	-6	11	1
COc1ccc([C@H]2CC(=O)C[C@@H](CCn3cc(C(C)C)nn3)O2)cc1	.	.	-14	-5	.
Cc1onc(-c2ccccc2)c1CNC(=O)Nc1ccc(C(F)(F)F)cc1	22	0	14	50*	-3
CC(=O)[C@H]1CC[C@H]2[C@@H]3CC=C4C[C@@H](OS(=O)(=O)O)CC[C@]4(C)[C@H]3CC[C@]12C	0	.	-4	4	.
COc1ccc(S(=O)(=O)c2c(O)cc(C)c(NS(=O)(=O)c3ccccc3)c2C)cc1	-1	0	-34	3	4
C[C@H]1[C@H](C)CC[C@]2(C(=O)O)CC[C@]3(C)C(=CC[C@@H]4[C@@]5(C)C[C@@H](O)[C@H](O)C(C)(C)[C@@H]5CC[C@]43C)[C@H]12	-6	0	94*	7	3
COc1ccc(-c2nc(-c3ccc(NC(=O)c4ccncc4)cc3)no2)cc1OC	27	0	2	67*	2
CCCCN(CC)c1nc(-c2ccncc2)nc2ccccc12	6	1	-11	26	-1
CN1CCC2(CC1)N=C(c1ccc(F)cc1)C(=S)N2C(=O)c1ccc(C(C)(C)C)cc1	-1	191*	9	19	-1

Bioassay records: PubChem BioAssay, several laboratories
